The source made the active and inactive calls. No cut-off for these calls is given here. Where a SMILES comes first, the peptide text is derived from it. [ ]: non-standard residue; d: D form. The star is where a group is joined. Hyp = O=C(O)[C@@H]1C[C@@H](O)CN1; Decanoyl = CCCCCCCCCC(=O)*; X1 = CC(C)C[C@@H](CN)N*; Aib = CC(C)(N)C(=O)O
Key:
Colletotrichum fragariae = assay: Antimicrobial activity against Colletotrichum fragariae by disk diffusion assay; assay type: functional
Method in brief: (§1)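 Filamentous fungal targets were tested on potato dextrose agar plates spread with 0.6 mL spore suspension (1 × 10^6 spores/mL) and dried 1 h. Samples in 10 µL MeOH were loaded on 4 mm paper disks, air-dried 1 h and laid on the plates. Activity was scored as inhibition zone size in mm.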

Bacillus subtilis [1] = assay: Antimicrobial activity against Bacillus subtilis by disk diffusion assay; assay type: functional, organism-based
Method in brief: (§2)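 Bacterial targets grown 24 h in nutrient broth. 0.6 mL of culture was spread on 9 cm nutrient agar plates and dried 1 h. Test samples in 10 µL MeOH were applied to 4 mm filter paper disks, air-dried 1 h and placed on the plates. Read-out was the inhibition zone diameter in mm.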

Escherichia coli [2] = assay: Antimicrobial activity against Escherichia coli by disk diffusion assay; assay type: functional, organism-based; method in brief: as §2
Fusarium oxysporum = assay: Antimicrobial activity against Fusarium oxysporum by disk diffusion assay; assay type: functional; method in brief: as §1
Botrytis cinerea = assay: Antimicrobial activity against Botrytis cinerea by disk diffusion assay; assay type: functional; method in brief: as §1
Bacillus cereus [3] = assay: Antimicrobial activity against Bacillus cereus by disk diffusion assay; assay type: functional, organism-based; method in brief: as §2
[4] = test system: Colletotrichum gloeosporioides; assay: Antimicrobial activity against Colletotrichum gloeosporioides by disk diffusion assay; assay type: functional; method in brief: as §1
Bacillus cereus [5] = assay: Antimicrobial activity against Bacillus cereus at 30 ug/disk by disk diffusion assay; assay type: functional; settings: read-out: IZ; method in brief: as §2
Bacillus subtilis [6] = assay: Antimicrobial activity against Bacillus subtilis at 30 ug/disk by disk diffusion assay; assay type: functional; settings: read-out: IZ; method in brief: as §2
Bacillus cereus [7] = assay: Antimicrobial activity against Bacillus cereus at 100 ug/disk by disk diffusion assay; assay type: functional; settings: read-out: IZ; method in brief: as §2
Escherichia coli [8] = assay: Antimicrobial activity against Escherichia coli at 100 ug/disk by disk diffusion assay; assay type: functional; settings: read-out: IZ; method in brief: as §2
Bacillus subtilis [9] = assay: Antimicrobial activity against Bacillus subtilis at 100 ug/disk by disk diffusion assay; assay type: functional; settings: read-out: IZ; method in brief: as §2

For `CCCCCCC(=O)CCCCCC/C=C/C[C@@H](O)[C@H](O)[C@@](N)(CO)C(=O)O` [MYRIOCIN], the “inhibition zone (IZ)” value (Colletotrichum fragariae) was 14 mm, the Activity (Bacillus subtilis [1]) was “inactive” and the Activity (Escherichia coli [2]) was “inactive”. For the same compound, the “inhibition zone (IZ)” value (Fusarium oxysporum) was 17 mm, the “inhibition zone (IZ)” value (Botrytis cinerea) was 28 mm and the Activity (Bacillus cereus [3]) was “inactive”. For the same compound, the “inhibition zone (IZ)” value [4] was 8 mm.

Compound `CN(C)[C@@H]1C(O)=C(C(N)=O)C(=O)[C@@]2(O)C(O)=C3C(=O)c4c(O)cccc4[C@@](C)(O)[C@H]3C[C@@H]12` [TETRACYCLINE] has a zone of inhibition at 30 µg/disc (Bacillus cereus [5]) of 29 mm and a zone of inhibition at 30 µg/disc (Bacillus subtilis [6]) of 18 mm.

In the case of `CCCCCCCCCC(=O)N1C[C@H](O)C[C@H]1C(=O)N1C[C@H](O)C[C@H]1C(=O)N[C@H](C(=O)NC(C)(C)C(=O)N[C@@H](CCC(N)=O)C(=O)NC(C)(C)C(=O)N[C@H](C(=O)N[C@H](CN)CC(C)C)[C@@H](C)CC)C(C)C` [CICADAPEPTIN II] (Decanoyl-[Hyp][Hyp]V[Aib]Q[Aib]I-X1), the zone of inhibition at 100 µg/disc (Bacillus cereus [7]) is reported as 12 mm, the zone of inhibition at 100 µg/disc (Escherichia coli [8]) is reported as 16 mm and the zone of inhibition at 100 µg/disc (Bacillus subtilis [9]) is reported as 11 mm.

For `CCCCCCCCCC(=O)N1C[C@H](O)C[C@H]1C(=O)N1C[C@H](O)C[C@H]1C(=O)N[C@H](C(=O)NC(C)(C)C(=O)N[C@@H](CCC(N)=O)C(=O)NC(C)(C)C(=O)N[C@@H](CC(C)C)C(=O)N[C@H](CN)CC(C)C)C(C)C` [CICADAPEPTIN I] (Decanoyl-[Hyp][Hyp]V[Aib]Q[Aib]L-X1), the zone of inhibition at 100 µg/disc (Bacillus cereus [7]) was 13 mm, the zone of inhibition at 100 µg/disc (Escherichia coli [8]) was 16 mm and the zone of inhibition at 100 µg/disc (Bacillus subtilis [9]) was 13 mm.

Source: ChEMBL document CHEMBL1158684, “Cicadapeptins I and II: new Aib-containing peptides from the entomopathogenic fungus Cordyceps heteropoda” (2005)
